# What was measured:
# IGROV-1 = assay: Growth inhibition of human IGROV1 cells after 48 hrs by SRB assay; format: functional; details: IGROV-1, 48 h
# In short: (§1)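 NCI 60-cell-line screen. Cells grown in RPMI1640 with 5% fetal calf serum and 2 mM L-glutamine, with inoculum density set by cell line. Preincubated 24 h, then given compound in DMSO at 10^-4 to 10^-8 M (five 10-fold steps) for 48 h continuous exposure. Growth measured by SRB protein assay. GI50, TGI and LC50 reported as –log molar.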
# K562 = assay: Growth inhibition of human K562 cells after 48 hrs by SRB assay; format: functional; details: K562, 48 h; in short: as §1
# SK-MEL-5 = assay: Growth inhibition of human SK-MEL-5 cells after 48 hrs by SRB assay; format: functional; details: SK-MEL-5, 48 h; in short: as §1
# SNB-75 = assay: Growth inhibition of human SNB75 cells after 48 hrs by SRB assay; format: functional; details: SNB-75, 48 h; in short: as §1
# PC-3 = assay: Growth inhibition of human PC3 cells after 48 hrs by SRB assay; format: functional; details: PC-3, 48 h; in short: as §1
# MDA-MB-468 = assay: Growth inhibition of human MDA-MB-468 cells after 48 hrs by SRB assay; format: functional; details: MDA-MB-468, 48 h; in short: as §1
# HCC 2998 = assay: Growth inhibition of human HCC2998 cells after 48 hrs by SRB assay; format: functional; details: HCC 2998, 48 h; in short: as §1
# SF-268 = assay: Growth inhibition of human SF268 cells after 48 hrs by SRB assay; format: functional; details: SF-268, 48 h; in short: as §1
# NCI-H522 = assay: Growth inhibition of human NCI-H522 cells after 48 hrs by SRB assay; format: functional; details: NCI-H522, 48 h; in short: as §1
# NCI-H460 [1] = assay: Cytotoxicity against human NCI-H460 cells after 72 hrs by SRB assay; format: functional, cell-based; details: NCI-H460, 72 h
# In short: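 NCI-H460 (ATCC) cells seeded in 96-well plates in growth medium. Scalar drug concentrations added 24 h after plating, then 72 h exposure. Surviving cells stained with sulforhodamine B, OD read at 570 nm. IC50 (50% growth inhibition) fitted from dose–response curves. Mean ± SE of at least three independent experiments.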
# RXF 393 = assay: Growth inhibition of human RXF393 cells after 48 hrs by SRB assay; format: functional; details: RXF 393, 48 h; in short: as §1
# A498 = assay: Growth inhibition of human A498 cells after 48 hrs by SRB assay; format: functional; details: A498, 48 h; in short: as §1
# KM12 = assay: Growth inhibition of human KM12 cells after 48 hrs by SRB assay; format: functional; details: KM12, 48 h; in short: as §1
# SR = assay: Growth inhibition of human SR cells after 48 hrs by SRB assay; format: functional; in short: as §1
# NCI-H322M = assay: Growth inhibition of human NCI-H322M cells after 48 hrs by SRB assay; format: functional; in short: as §1
# MCF7 = assay: Growth inhibition of human MCF7 cells after 48 hrs by SRB assay; format: functional; details: MCF7, 48 h; in short: as §1
# BT-549 = assay: Growth inhibition of human BT549 cells after 48 hrs by SRB assay; format: functional; details: BT-549, 48 h; in short: as §1
# HCT-15 = assay: Growth inhibition of human HCT15 cells after 48 hrs by SRB assay; format: functional; details: HCT-15, 48 h; in short: as §1
# HT-29 = assay: Growth inhibition of human HT-29 cells after 48 hrs by SRB assay; format: functional; details: HT-29, 48 h; in short: as §1
# HOP-62 = assay: Growth inhibition of human HOP62 cells after 48 hrs by SRB assay; format: functional; details: HOP-62, 48 h; in short: as §1
# DU-145 = assay: Growth inhibition of human DU145 cells after 48 hrs by SRB assay; format: functional; details: DU-145, 48 h; in short: as §1
# UO-31 = assay: Growth inhibition of human UO31 cells after 48 hrs by SRB assay; format: functional; details: UO-31, 48 h; in short: as §1
# SF-295 = assay: Growth inhibition of human SF295 cells after 48 hrs by SRB assay; format: functional; details: SF-295, 48 h; in short: as §1
# U-251 = assay: Growth inhibition of human U251 cells after 48 hrs by SRB assay; format: functional; details: U-251, 48 h; in short: as §1
# CCRF-CEM = assay: Growth inhibition of human CCRF-CEM cells after 48 hrs by SRB assay; format: functional; in short: as §1
# Malme-3M = assay: Growth inhibition of human MALME-3M cells after 48 hrs by SRB assay; format: functional; in short: as §1
# HL-60(TB) = assay: Growth inhibition of human HL-60(TB) cells after 48 hrs by SRB assay; format: functional; details: HL-60, 48 h
# In short: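 NCI 60-cell-line screen: cells grown in RPMI1640 with 5% fetal calf serum and 2 mM L-glutamine, preincubated 24 h, then exposed to compound in DMSO at five concentrations (10^-4 to 10^-8 M) for 48 h continuous exposure. Growth estimated by sulforhodamine B protein assay; reported as pGI50 (-log molar concentration inhibiting net cell growth by 50%).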
# M14 = assay: Growth inhibition of human M14 cells after 48 hrs by SRB assay; format: functional; details: M14, 48 h; in short: as §1
# OVCAR-3 = assay: Growth inhibition of human OVCAR-3 cells after 48 hrs by SRB assay; format: functional; details: OVCAR-3, 48 h; in short: as §1
# HCT-116 = assay: Growth inhibition of human HCT116 cells after 48 hrs by SRB assay; format: functional; details: HCT-116, 48 h; in short: as §1
# TK-10 = assay: Growth inhibition of human TK10 cells after 48 hrs by SRB assay; format: functional; details: TK-10, 48 h; in short: as §1
# OVCAR-4 = assay: Growth inhibition of human OVCAR4 cells after 48 hrs by SRB assay; format: functional; details: OVCAR-4, 48 h; in short: as §1
# NCI-H460 [2] = assay: Growth inhibition of human NCI-H460 cells after 48 hrs by SRB assay; format: functional; details: NCI-H460, 48 h; in short: as §1
# [3] = Growth inhibition of human […] cells after 48 hrs by SRB assay; format: functional; in short: as §1
# SW-620 = assay: Growth inhibition of human SW620 cells after 48 hrs by SRB assay; format: functional; details: SW-620, 48 h; in short: as §1
# T47D = assay: Growth inhibition of human T47D cells after 48 hrs by SRB assay; format: functional; in short: as §1
structure (smiles),measurement,setting,value
CCN(CC)c1ccc(C2=NN(C(C)=O)C(c3cc(OC)c(OC)c(OC)c3)C2)cc1 (stereo not given),GI50,IGROV-1,794 nM
same,TGI,IGROV-1; read-out: pTGI (converted),31600 nM
same,GI50,K562,631 nM
same,TGI,K562; read-out: pTGI (converted),> 100000 nM
same,GI50,SK-MEL-5,398 nM
same,TGI,SK-MEL-5; read-out: pTGI (converted),3980 nM
same,GI50,SNB-75,251 nM
same,TGI,SNB-75; read-out: pTGI (converted),631 nM
same,GI50,PC-3,316 nM
same,TGI,PC-3; read-out: pTGI (converted),12600 nM
same,GI50,MDA-MB-468,251 nM
same,TGI,MDA-MB-468; read-out: pTGI (converted),631 nM
same,GI50,HCC 2998,794 nM
same,TGI,HCC 2998; read-out: pTGI (converted),7940 nM
same,GI50,SF-268,794 nM
same,TGI,SF-268; read-out: pTGI (converted),20000 nM
same,GI50,NCI-H522,398 nM
same,TGI,NCI-H522; read-out: pTGI (converted),631 nM
same,IC50,NCI-H460 [1],980 nM
same,GI50,RXF 393,398 nM
same,TGI,RXF 393; read-out: pTGI (converted),2510 nM
same,GI50,A498,316 nM
same,TGI,A498; read-out: pTGI (converted),2510 nM
same,GI50,KM12,316 nM
same,TGI,KM12; read-out: pTGI (converted),12600 nM
same,GI50,SR,63.1 nM
same,TGI,SR; read-out: pTGI (converted),631 nM
same,GI50,NCI-H322M,501 nM
same,TGI,NCI-H322M; read-out: pTGI (converted),12600 nM
same,GI50,MCF7,316 nM
same,TGI,MCF7; read-out: pTGI (converted),10000 nM
same,GI50,BT-549,631 nM
same,TGI,BT-549; read-out: pTGI (converted),5010 nM
same,GI50,HCT-15,398 nM
same,GI50,HT-29,398 nM
same,TGI,HT-29; read-out: pTGI (converted),1580 nM
same,GI50,HOP-62,1580 nM
same,TGI,HOP-62; read-out: pTGI (converted),25100 nM
same,GI50,DU-145,398 nM
same,TGI,DU-145; read-out: pTGI (converted),2000 nM
same,GI50,UO-31,398 nM
same,TGI,UO-31; read-out: pTGI (converted),15800 nM
same,GI50,SF-295,200 nM
same,TGI,SF-295; read-out: pTGI (converted),631 nM
same,GI50,U-251,398 nM
same,TGI,U-251; read-out: pTGI (converted),12600 nM
same,GI50,CCRF-CEM,316 nM
same,TGI,CCRF-CEM; read-out: pTGI (converted),1000 nM
same,GI50,Malme-3M,200 nM
same,TGI,Malme-3M; read-out: pTGI (converted),25100 nM
same,GI50,HL-60(TB),126 nM
same,TGI,HL-60(TB); read-out: pTGI (converted),501 nM
same,GI50,M14,398 nM
same,TGI,M14; read-out: pTGI (converted),3160 nM
same,GI50,OVCAR-3,398 nM
same,TGI,OVCAR-3; read-out: pTGI (converted),10000 nM
same,GI50,HCT-116,316 nM
same,TGI,HCT-116; read-out: pTGI (converted),12600 nM
same,GI50,TK-10,398 nM
same,TGI,TK-10; read-out: pTGI (converted),20000 nM
same,GI50,OVCAR-4,631 nM
same,TGI,OVCAR-4; read-out: pTGI (converted),25100 nM
same,GI50,NCI-H460 [2],398 nM
same,TGI,NCI-H460 [2]; read-out: pTGI (converted),2000 nM
same,GI50,[3],158 nM
same,TGI,[3]; read-out: pTGI (converted),501 nM
same,GI50,SW-620,316 nM
same,TGI,SW-620; read-out: pTGI (converted),15800 nM
same,GI50,T47D,200 nM
same,TGI,T47D; read-out: pTGI (converted),20000 nM
